Measured values as given in ChEMBL document CHEMBL5321249, “Appraisal of Fungus-Derived Xanthoquinodins as Broad-Spectrum Anti-Infectives Targeting Phylogenetically Diverse Human Pathogens” (J Nat Prod, 2023).
pEC50: −log10 of the molar value.

Experiments:
[1] = Cytotoxicity against human HepG2 cells incubated for 48 hrs by MTS based assay; type: toxicity, cell-based
Plasmodium falciparum = assay: Antimalarial activity against asynchronous Plasmodium falciparum Dd2 infected in human A+ erythrocytes incubated for 72 hrs by SYBR Green I dye based assay; type: functional, organism-based; conditions: Dd2, Erythrocyte
Cryptosporidium parvum = assay: Antiparasitic activity against Nanoluciferase-tagged Cryptosporidium parvum infected in human HCT-8 cells assessed as inhibition of parasite growth incubated for 48 hrs by NanoGlo luciferase reagent based assay; type: functional, organism-based; conditions: HCT-8, 48 h
Summary of the method: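 HCT-8 cells grown 48 h to 50–75% confluence; calf-propagated oocysts activated 15 min in 10% bleach at room temperature, DPBS-washed, 5 × 10^3 per well in RPMI-1640 with 10% heat-inactivated FBS and penicillin-streptomycin plus graded compound, 48 h at 37 °C, 5% CO2. Lysed monolayers read with Nano-Glo; growth relative to infected untreated wells, no-parasite background; variable-slope sigmoidal EC50.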

Mycoplasma genitalium = assay: Antibacterial activity against Mycoplasma genitalium G37 assessed as bacterial growth inhibition incubated for 6 to 7 days by microbroth dilution assay; type: functional, organism-based; conditions: Mycoplasmoides genitalium
Summary of the method: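 M. genitalium G37 from frozen stock grown 2 days in SP-4 broth at 37 °C, 5% CO2, to log phase; 0.45 μm-filtered, diluted 1:200 in SP-4 with 7.5% FBS, ~10^4 CFU per well with 2-fold serial compound dilutions in triplicate.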

Trichomonas vaginalis = assay: Antiparasitic activity against Trichomonas vaginalis Donne PRA-98 incubated for 17 hrs by glutaraldehyde/propidium iodide/acridine orange staining based high-content imaging analysis; type: functional, organism-based; conditions: Donne PRA-98, 17 h
[2] = Selectivity index, ratio of EC50 for cytotoxicity against human HepG2 cells to EC50 for antimalarial activity against asynchronous Plasmodium falciparum Dd2 infected in human A+ erythrocytes; type: toxicity, cell-based; conditions: read-out: Ratio EC50
Summary of the method: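 SI is HepG2 EC50 over P. falciparum Dd2 EC50. Asynchronous-stage parasites were assayed by SYBR Green I fluorescence with chloroquine-treated and untreated controls, and EC50 came from dose–response fits. HepG2 cytotoxicity used an MTS absorbance assay in triplicate up to 25 μM, with a 5% Triton X-100 zero-viability control and a no-treatment control.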

[3] = Selectivity index, ratio of EC50 for cytotoxicity against human HepG2 cells to EC50 for antiparasitic activity against Nanoluciferase-tagged Cryptosporidium parvum infected in human HCT-8 cells assessed as inhibition of parasite growth; type: toxicity, cell-based; conditions: read-out: Ratio EC50
Summary of the method: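 For the parasite, 5 × 10^3 bleach-activated Nanoluciferase-tagged oocysts per well infected HCT-8 monolayers at 50–75% confluence in RPMI-1640 with 10% FBS. They were incubated 48 h at 37 °C, 5% CO2, then lysed for luminescence. Growth was expressed as percent of infected untreated wells and fitted by variable-slope sigmoidal dose–response.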

[4] = Selectivity index, ratio of EC50 for cytotoxicity against human HepG2 cells to EC50 for antibacterial activity against Mycoplasma genitalium G37; type: cell-based; conditions: read-out: Ratio EC50
Summary of the method: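 SI is HepG2 EC50 over M. genitalium G37 EC50. G37 (~10^4 CFU/well) was grown in SP-4 broth with 7.5% FBS against 2-fold serial dilutions in triplicate for 6–7 days at 37 °C, 5% CO2. Genomes were quantified by 16S rRNA qPCR against untreated wells. HepG2 cytotoxicity used an MTS assay in triplicate, maximum 25 μM, with Triton X-100-lysed and untreated controls.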

[5] = Selectivity index, ratio of EC50 for cytotoxicity against human HepG2 cells to EC50 for antiparasitic activity against Trichomonas vaginalis Donne PRA-98; type: toxicity, cell-based; conditions: read-out: Ratio EC50
Summary of the method: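 Trichomonads (4 × 10^4 per well) under microaerophilic conditions were treated with compound at no more than 0.5% DMSO for 17 h. Cells were then fixed with glutaraldehyde, propidium iodide and acridine orange, shaken, incubated 3 h at 37 °C, and counted by high-content imaging.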

| Structure (SMILES) | EC50 at 48 h [1] | pEC50 (Plasmodium falciparum) | pEC50 (Cryptosporidium parvum) | pEC50 (Mycoplasma genitalium) | pEC50 (Trichomonas vaginalis) | selectivity ratio [2] | selectivity ratio [3] | selectivity ratio [4] | selectivity ratio [5] |
| --- | --- | --- | --- | --- | --- | --- | --- | --- | --- |
| COC(=O)[C@@]12Oc3cc4c(c(O)c3C(=O)[C@]1(O)C(=O)CC[C@@H]2O)[C@@H]1C=C[C@@]2(C4)C(=O)c3cc(C)cc(O)c3C(=O)[C@]2(O)C1=O | > 25 µM | < 5.30 | < 5.00 | < 5.00 | < 5.00 | – | – | – | – |
| Cc1ncc([N+](=O)[O-])n1CCO [METRONIDAZOLE] | – | – | – | – | 5.46 | – | – | – | – |
| CCOc1ccc2cc(-c3nn(CC4CCN(C)CC4)c4ncnc(N)c34)ccc2c1 | – | – | 5.96 | – | – | – | – | – | – |
| COC(=O)[C@]1([C@@H]2CCC(=O)O2)CC(=O)c2c(cc3c(c2O)[C@@H]2C=C[C@@]4(C3)C(=O)c3cc(C)cc(O)c3C(=O)[C@]4(O)C2=O)O1 | > 25 µM | < 5.30 | < 5.22 | < 5.00 | < 5.00 | – | – | – | – |
| Cc1cc(O)c2c(c1)[C@@H]([C@@H]1c3cc(C)cc(O)c3C(=O)c3c(O)cc(O)cc31)c1cc(O)cc(O)c1C2=O (relative stereo) | 10.2 µM | 5.95 | < 5.62 | < 5.00 | < 5.00 | 9.1 | – | – | – |
| COC(=O)[C@]1([C@@H](O)CCC(=O)O)CC(=O)c2c(cc3c(c2O)[C@@H]2C=C[C@@]4(C3)C(=O)c3cc(C)cc(O)c3C(O)=C4C2=O)O1 | > 25 µM | < 5.30 | < 5.00 | < 5.00 | < 5.00 | – | – | – | – |
| CC[C@H]1OC(=O)[C@H](C)[C@@H](O[C@H]2C[C@@](C)(OC)[C@@H](O)[C@H](C)O2)[C@H](C)[C@@H](O[C@@H]2O[C@H](C)C[C@H](N(C)C)[C@H]2O)[C@](C)(O)C[C@@H](C)CN(C)[C@H](C)[C@@H](O)[C@]1(C)O [AZITHROMYCIN] | – | – | – | 9.30 | – | – | – | – | – |
| COC(=O)[C@]12Oc3c(c(O)cc4c3[C@@H]3C=C[C@@]5(C4)C(=O)c4cc(C)cc(O)c4C(=O)[C@]5(O)C3=O)C(=O)C1=C(O)CC[C@@H]2O | > 25 µM | < 5.30 | < 5.00 | < 5.00 | < 5.00 | – | – | – | – |
| COC(=O)[C@]1([C@@H](O)CCC(=O)O)CC(=O)c2c(cc3c(c2O)[C@@H]2C=C[C@@]4(C3)C(=O)c3cc(C)cc(O)c3C(=O)[C@]4(O)C2=O)O1 | > 25 µM | < 5.30 | < 5.00 | < 5.00 | < 5.00 | – | – | – | – |
| COC(=O)[C@]12Oc3cc4c(c(O)c3C(=O)C1=C(O)CC[C@@H]2O)[C@@H]1C=C[C@@]2(C4)C(=O)c3cc(C)cc(O)c3C(O)=C2C1=O [XANTHOQUINODIN A2] | > 25 µM | 6.30 | 5.46 | 6.92 | 5.17 | > 50 | > 7.1 | > 125 | > 3.7 |
| COC(=O)[C@@]12Oc3cc4c(c(O)c3C(=O)C1=C(O)CC[C@@H]2O)[C@@H]1C=C[C@@]2(C4)C(=O)c3cc(C)cc(O)c3C(O)=C2C1=O [XANTHOQUINODIN A1] | > 25 µM | 6.54 | 5.28 | 6.89 | 5.41 | > 86 | > 4.8 | > 62.5 | > 6.4 |
| COC(=O)[C@@]12Oc3cc4c(c(O)c3C(=O)C1=C(O)CC[C@@H]2O)[C@@H]1C=C[C@@]2(C4)C(=O)c3cc(C)cc(O)c3C(=O)[C@]2(O)C1=O | > 25 µM | < 5.30 | < 5.00 | < 5.00 | < 5.00 | – | – | – | – |
| COC(=O)[C@]1([C@@H]2CCC(=O)O2)CC(=O)c2c(cc3c(c2O)[C@@H]2C=C[C@@]4(C3)C(=O)c3cc(C)cc(O)c3C(O)=C4C2=O)O1 [XANTHOQUINODIN A3] | > 25 µM | < 5.30 | – | – | < 5.00 | – | – | – | – |
| COC(=O)[C@]1([C@@H]2CCC(=O)O2)CC(=O)c2c(O)cc(C)cc2O1 | > 25 µM | < 5.30 | < 4.40 | < 5.00 | < 5.00 | – | – | – | – |
| Cc1cc(O)c2c(c1)[C@@H]([C@H]1c3cc(C)cc(O)c3C(=O)c3c(O)cc(O)cc31)c1cc(O)cc(O)c1C2=O | 13.8 µM | 5.78 | < 5.14 | < 5.00 | < 5.00 | 8.6 | – | – | – |
